From PubChem
The list is not random: actives were taken first. Their share in the collection is about 1.7%.
procasp7 counter = counter-screen: procaspase-7 (human) activation; P55210; recombinant procaspase-7, Ac-DEVD-pNA absorbance 405 nm; D23A/D198A/D206A triple mutant, cannot self-cleave; scale: DMSO 0, 5 µM enzyme 100; hit rate 0.093% among 330,000; activation, % at 8.5 µM; AID 463210;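 active = percent activation above the screen-wide mean plus 3 SD, cut at about 25% in these data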
Target sequence (P55210 whole entry D23A/D198A/D206A): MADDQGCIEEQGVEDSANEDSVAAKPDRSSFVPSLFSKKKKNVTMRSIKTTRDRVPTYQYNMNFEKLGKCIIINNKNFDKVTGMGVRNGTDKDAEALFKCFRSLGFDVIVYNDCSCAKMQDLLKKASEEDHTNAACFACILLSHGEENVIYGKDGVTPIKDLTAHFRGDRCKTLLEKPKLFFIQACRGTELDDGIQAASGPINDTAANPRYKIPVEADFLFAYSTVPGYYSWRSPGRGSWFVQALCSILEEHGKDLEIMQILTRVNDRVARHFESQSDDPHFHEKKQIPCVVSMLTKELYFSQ
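Assay system: Uncleavable procaspase-7 mutant enzyme | Input: 2 µM procaspase-7 mutant as dispensed | Timing: 1 h compound preincubation, 2 h substrate cleavage, 25 °C | Repeats: One well per compound | Control set: DMSO wells as 0%, DMSO with 5 µM added PC-7 as 100% | Technique: Epi-absorbance of released pNA at 405 nm, two timepoints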
IMP-1 inh-1 = blocks Pseudomonas aeruginosa IMP-1 metallo-beta-lactamase; hit rate 0.45% among 290,000; AID 1556; inhibition, % at 5.6 µM; purified IMP-1, nitrocefin hydrolysis, epi-absorbance fluorescence;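 active = inhibition above the mean plus 3 SD of all compounds in the same screening run, cut at about 4.5% in these data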
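system = purified recombinant IMP-1 beta-lactamase | amount = 0.2 nM IMP-1, as dispensed | medium = HEPES buffer pH 7.1 with ZnSO4 and Brij 35 | times = 25 °C, 15 min preincubation, 25 min reaction | detection = plate fluorescence quenching by hydrolysis product, ex 480/em 530 nm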
Neddyl block = inhibitors of human cullin neddylation; AID 651699; calls only at 25 µM; hit rate 0.58% among 360,000; TR-FRET cullin neddylation, biochemical; P61081+Q13564; in the data active = inhibition above about 36%
VIM-2 inh = inhibitors of Pseudomonas aeruginosa VIM-2 metallo-beta-lactamase | purified VIM-2, nitrocefin hydrolysis, epi-absorbance fluorescence | inhibition, % at 5.6 µM | hit rate 0.89% among 290,000 | AID 1527;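 active = inhibition above the mean of all tested compounds plus 3 SD, cutoff set per screening run, cut at about 7.5% in these data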;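 also: red hydrolysis product quenches plate fluorescence so inhibitors raise well fluorescence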
PolyA inh = blocks polyadenylation in yeast reporter cells | AID 1875 | S. cerevisiae SKY197-pL101 polyadenylation reporter, beta-gal luminescence; efflux-impaired pdr1/pdr3 knockout yeast; score 100 = 6 SD above DMSO | hit rate 0.02% among 300,000 | activity score, % at 12 µM;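 active = lowest replicate activity score at least 50, where 100 means six control SD above control mean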;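 also: yeast exposed to compound for 9 h at 30 °C; higher score means more reporter readthrough which indicates perturbed polyadenylation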
procasp3 activ = activators of human procaspase-3; P42574; recombinant procaspase-3 D3A, Ac-DEVD-pNA absorbance 405 nm; activation, % at 8.5 µM; hit rate 0.11% among 330,000;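 active = activation above the mean of all tested compounds plus 3 SD, cut at about 21% in these data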
Target sequence (P42574 whole entry D9A/D28A/D175A): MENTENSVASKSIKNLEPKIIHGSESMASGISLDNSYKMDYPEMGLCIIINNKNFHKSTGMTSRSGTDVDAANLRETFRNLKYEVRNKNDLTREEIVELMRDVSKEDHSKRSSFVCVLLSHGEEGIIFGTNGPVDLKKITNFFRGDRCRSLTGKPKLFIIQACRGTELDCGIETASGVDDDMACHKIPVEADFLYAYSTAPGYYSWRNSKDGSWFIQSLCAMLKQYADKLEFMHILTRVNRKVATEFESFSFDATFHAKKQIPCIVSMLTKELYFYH
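assay system = Procaspase-3 D3A mutant | signal = absorbance at 405 nm, 0 and 120 min | times = 1 h preincubation plus 2 h reaction at 25 °C | repeats = single replicate | read-out = % activation between DMSO and enzyme-spiked controls | medium = Zinc-free HEPES saline buffer with Triton X-100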
IMP-1 inh-2 = selectivity counter-screen for VIM-2 inhibitors: IMP-1 metallo-beta-lactamase inhibitors | shares compounds with VIM-2 inh | purified IMP-1, nitrocefin hydrolysis, epi-absorbance fluorescence | inhibition, % at 5.6 µM | 1,300 tested, under 10 active; call rule not given here
VIM-2 FRET inh = VIM-2 FRET inhibition, artifact counter-screen; purified VIM-2, CCF2 FRET substrate hydrolysis; AID 1857; shares compounds with VIM-2 inh; inhibition, % at 5.6 µM; hit rate 23% among 1,300;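 active = inhibition above the mean of all tested compounds plus 3 SD, cut at about 19% in these data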
TEM-1 counter = blocks E. coli TEM-1 beta-lactamase in VIM-2 selectivity screen. hit rate 3% among 1,300. Purified TEM-1, nitrocefin hydrolysis, epi-absorbance fluorescence. AID 1866. inhibition, % at 5.6 µM. shares compounds with VIM-2 inh;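 active = inhibition above that campaign's mean inhibition plus 3 SD, cut at about 0.46% in these data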
VIM-2 confirm 2 = confirmation of P. aeruginosa VIM-2 metallo-beta-lactamase inhibitors. AID 2187. hit rate 96% among 1,300. shares compounds with VIM-2 inh. inhibition, % at 5.6 µM. purified VIM-2, nitrocefin hydrolysis, epi-absorbance;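 active = inhibition of the VIM-2 beta-lactamase enzyme above about 11% from the earlier first-round screen, limit read from the data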
A number is an active result.

How did CCc1nc2ccc(C(=O)N3CCN(C(C)=O)CC3)cn2c1N(CC)C(=O)NCCc1ccccc1 do in these assays?
Neddyl block: inactive

How did CC1Cc2nc(SCC(=O)N3CCN(c4ccccc4)CC3)n(CCc3ccccc3)c(=O)c2S1 (stereo unspecified) do in these assays?
procasp7 counter: inactive; IMP-1 inh-1: inactive; Neddyl block: inactive; VIM-2 inh: inactive; PolyA inh: inactive; procasp3 activ: inactive

Results for Cc1ccc(NC(=O)CN2CCC(Cc3ccccc3)CC2)cc1S(=O)(=O)N(C)C ?
procasp7 counter: inactive; IMP-1 inh-1: inactive; Neddyl block: inactive; VIM-2 inh: inactive; PolyA inh: inactive; procasp3 activ: inactive

What do the screens show for `Cc1cc(NCCCn2ccnc2)n2ncc(-c3ccc(Cl)cc3)c2n1`?
procasp7 counter: inactive; IMP-1 inh-1: inactive; VIM-2 inh: 35; PolyA inh: inactive; procasp3 activ: inactive; IMP-1 inh-2: inactive; VIM-2 FRET inh: inactive; TEM-1 counter: inactive; VIM-2 confirm 2: 50

What do the screens show for `Cc1ccc(-c2n[nH]c(=S)n2/N=C/c2ccc(C(=O)O)cc2)cc1`?
procasp7 counter: inactive; IMP-1 inh-1: inactive; Neddyl block: inactive; VIM-2 inh: 18; PolyA inh: inactive; procasp3 activ: inactive; IMP-1 inh-2: inactive; VIM-2 FRET inh: 35; TEM-1 counter: inactive; VIM-2 confirm 2: 23

What do the screens show for `CCCN(CCC)CCCNC(=O)c1cc2c(=O)n(CC)c3ccccc3c2s1`?
procasp7 counter: inactive; IMP-1 inh-1: inactive; VIM-2 inh: 14; PolyA inh: inactive; procasp3 activ: inactive; IMP-1 inh-2: inactive; VIM-2 FRET inh: inactive; TEM-1 counter: inactive; VIM-2 confirm 2: 21

Results for COc1ccc2c(c1)[nH]c1c(=O)n(CCCn3ccnc3)cnc12 ?
procasp7 counter: inactive; IMP-1 inh-1: inactive; Neddyl block: inactive; VIM-2 inh: 13.6; PolyA inh: inactive; procasp3 activ: inactive; IMP-1 inh-2: inactive; VIM-2 FRET inh: inactive; TEM-1 counter: inactive; VIM-2 confirm 2: 38.3

How did CN1CCc2cc3c(c4c2[C@H]1[C@H](O)c1ccccc1-4)OCO3 do in these assays?
procasp7 counter: inactive; IMP-1 inh-1: inactive; Neddyl block: inactive; VIM-2 inh: 17; PolyA inh: inactive; procasp3 activ: inactive; IMP-1 inh-2: inactive; VIM-2 FRET inh: inactive; TEM-1 counter: inactive; VIM-2 confirm 2: 24

What do the screens show for `Cc1ccc2ncccc2c1`?
procasp7 counter: inactive; Neddyl block: inactive; procasp3 activ: inactive

What do the screens show for `O=C1C(Br)=Cc2cccc3cccc1c23`?
procasp7 counter: inactive; IMP-1 inh-1: inactive; Neddyl block: inactive; VIM-2 inh: 15.3; PolyA inh: inactive; procasp3 activ: inactive; IMP-1 inh-2: inactive; VIM-2 FRET inh: inactive; TEM-1 counter: inactive; VIM-2 confirm 2: 20.3

What do the screens show for `CCn1cc(/C=C(\NC(=O)c2ccc(OC)c(OC)c2)C(=O)N2CCN(C)CC2)c2ccccc21`?
procasp7 counter: inactive; IMP-1 inh-1: inactive; Neddyl block: inactive; VIM-2 inh: inactive; PolyA inh: inactive; procasp3 activ: inactive

What do the screens show for `COCCNc1nc(Oc2ccc(CC(=O)OC)cc2)c2sc(-c3ccccc3)cc2n1`?
Neddyl block: inactive

What do the screens show for `Oc1c(Br)cc(/C=N/n2c(-c3ccccc3)n[nH]c2=S)c(O)c1Br`?
IMP-1 inh-1: inactive; Neddyl block: inactive; VIM-2 inh: 34; PolyA inh: inactive; IMP-1 inh-2: inactive; VIM-2 FRET inh: 58; TEM-1 counter: inactive; VIM-2 confirm 2: 43

What do the screens show for `CC(O)CNc1cc(N)c([N+](=O)[O-])cc1[N+](=O)[O-]` (stereo unspecified)?
procasp7 counter: inactive; IMP-1 inh-1: inactive; Neddyl block: inactive; VIM-2 inh: inactive; PolyA inh: inactive; procasp3 activ: inactive

What do the screens show for `Cc1cc(C)c2nc3nc(C)c(C)cc3c(N)c2c1`?
IMP-1 inh-1: inactive; VIM-2 inh: 18.4; PolyA inh: inactive; IMP-1 inh-2: inactive; VIM-2 FRET inh: inactive; TEM-1 counter: inactive; VIM-2 confirm 2: 29.2

Results for COc1cc(C(=O)NCCOc2ccccc2C)c(Br)c(OC)c1OC ?
procasp7 counter: inactive; IMP-1 inh-1: inactive; Neddyl block: inactive; VIM-2 inh: inactive; PolyA inh: inactive; procasp3 activ: inactive

What do the screens show for `CC12CCCCC1N(O)C(=O)C(=O)N2O` (stereo unspecified)?
procasp7 counter: inactive; IMP-1 inh-1: inactive; Neddyl block: inactive; VIM-2 inh: 20.2; PolyA inh: inactive; procasp3 activ: inactive; IMP-1 inh-2: inactive; VIM-2 FRET inh: 34.0; TEM-1 counter: inactive; VIM-2 confirm 2: 18.8

Results for Cc1cc(C)n(-c2nc(NCc3cccnc3)c3c4c(sc3n2)COC(C)(C)C4)n1 ?
procasp7 counter: inactive; IMP-1 inh-1: inactive; VIM-2 inh: 47.5; procasp3 activ: inactive; IMP-1 inh-2: inactive; VIM-2 FRET inh: inactive; TEM-1 counter: inactive; VIM-2 confirm 2: 64.1

What do the screens show for `CCC(C)Sc1ccc(-c2nc3ccc(C)cn3c2NCc2ccccc2)cc1OC` (stereo unspecified)?
procasp7 counter: inactive; Neddyl block: inactive; PolyA inh: inactive; procasp3 activ: inactive

How did Cc1nn2c(N3CCN(C)CC3)c3c(nc2c1-c1ccccc1)CCCC3 do in these assays?
procasp7 counter: inactive; IMP-1 inh-1: inactive; Neddyl block: inactive; VIM-2 inh: 26.2; PolyA inh: inactive; procasp3 activ: inactive; IMP-1 inh-2: inactive; VIM-2 FRET inh: inactive; TEM-1 counter: inactive; VIM-2 confirm 2: 54.8

How did COCCN(C(=O)Nc1ccccc1)C(C)c1cccnc1 (stereo unspecified) do in these assays?
procasp7 counter: inactive; IMP-1 inh-1: inactive; Neddyl block: inactive; VIM-2 inh: inactive; PolyA inh: inactive; procasp3 activ: inactive

How did Cc1ccc2c(c1)NC(=O)C(N1CCOCC1)(C(F)(F)F)O2 (stereo unspecified) do in these assays?
procasp7 counter: inactive; IMP-1 inh-1: inactive; Neddyl block: inactive; VIM-2 inh: inactive; PolyA inh: inactive; procasp3 activ: inactive

How did COc1cccc(Nc2nc(-c3cccnc3)cs2)c1 do in these assays?
procasp7 counter: inactive; IMP-1 inh-1: inactive; Neddyl block: inactive; VIM-2 inh: inactive; PolyA inh: inactive; procasp3 activ: inactive
